Test results taken from ChEMBL document CHEMBL4342467, “Discovery of a Novel Dual-Target Inhibitor of ERK1 and ERK5 That Induces Regulated Cell Death to Overcome Compensatory Mechanism in Specific Tumor Types” (J Med Chem, 2020).
Activity calls are given as the source filed them. The calls are words filed in the database; no cut-off is given here.

Columns and labels:
[1] = Half life in Sprague-Dawley rat at 10 mg/kg, po by LC-MS analysis; type: ADME, organism-based; conditions: in vivo
Outline: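 Rats, two groups of 3; single i.v. dose 1 mg/kg or oral dose 10 mg/kg. Plasma concentration-time profiles used to derive T1/2, Tmax, Cmax, AUC0-t, AUC0-∞ and oral bioavailability. Data from triplicate testing, ± standard deviation.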

[2] = biological target: Mitogen-activated protein kinase 1 (Homo sapiens) (UniProt P28482); test: Inhibition of wild-type human full length ERK2 (M1 to S360 residues) expressed in bacterial expression system at 1 uM by Kinomescan method relative to control
Outline: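 KINOMEscan binding assays over a 100-kinase panel, with test compound at 1 μM. Results are given as % inhibition.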

HL-60 = test: Antitumor activity against human HL60 cells xenografted in BALB/c mouse assessed as reduction in tumor weight at 50 mg/kg, po administered once daily for 16 days measured post-last dose; type: functional, organism-based
Outline: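 Female nude mice bearing subcutaneous xenografts (8 per group) received vehicle or 50 mg/kg p.o. once daily for 16 days. Excised tumors weighed and compared with control group.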

[3] = Effect on Ras/Raf/MEK/ERK signaling in human MKN74 cells assessed as change in JNK phosphorylation at Thr183/Tyr185 residue at 0.5 uM measured up to 24 hrs by Western blot analysis; type: cell-based
Outline: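 MKN-74 cells exposed to 0.5 μM for 0, 6, 12 and 24 h. Ras, Raf, p-MEK1/2, MEK1/2, p-JNK, JNK, p-p38 and p38 immunoblotted, with GAPDH as loading control.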

MKN-74 = test: Cytotoxicity against human MKN74 cells harboring ATG5 siRNA assessed as reduction in cell viability at 0.5 uM by MTT assay; type: functional, cell-based
Outline: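 MKN-74 cells transfected with ATG5-specific or negative-control siRNA for the indicated times, then treated with 0.5 μM. Viability read by MTT assay.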

[4] = biological target: Mitogen-activated protein kinase; ERK1/ERK2 (Homo sapiens) (UniProt P27361+P28482); test: Inhibition of ERK1/2 phosphorylation in human MKN74 cells harboring ERK1/2 siRNA at 0.5 uM by immunofluorescence assay; type: cell-based
Outline: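 MKN-74 cells transfected with ERK1/2-specific or negative-control siRNA for the indicated times, then given 0.5 μM. p-ERK1/2 and p-ERK5 puncta detected by immunocytochemistry.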

Sequence of Mitogen-activated protein kinase; ERK1/ERK2 (Homo sapiens) (P27361 whole entry, looked up): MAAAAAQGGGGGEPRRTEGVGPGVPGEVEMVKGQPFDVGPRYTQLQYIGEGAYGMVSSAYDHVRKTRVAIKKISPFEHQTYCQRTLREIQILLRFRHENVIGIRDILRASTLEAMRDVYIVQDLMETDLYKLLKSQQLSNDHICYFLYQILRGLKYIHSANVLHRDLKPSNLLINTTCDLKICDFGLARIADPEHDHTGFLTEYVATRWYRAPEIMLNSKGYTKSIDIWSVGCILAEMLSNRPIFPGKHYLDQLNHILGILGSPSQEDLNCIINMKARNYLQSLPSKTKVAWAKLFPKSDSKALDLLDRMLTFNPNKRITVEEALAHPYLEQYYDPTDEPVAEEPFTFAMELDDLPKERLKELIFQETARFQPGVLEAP
Sequence of Mitogen-activated protein kinase; ERK1/ERK2 (Homo sapiens) (P28482 whole entry, looked up): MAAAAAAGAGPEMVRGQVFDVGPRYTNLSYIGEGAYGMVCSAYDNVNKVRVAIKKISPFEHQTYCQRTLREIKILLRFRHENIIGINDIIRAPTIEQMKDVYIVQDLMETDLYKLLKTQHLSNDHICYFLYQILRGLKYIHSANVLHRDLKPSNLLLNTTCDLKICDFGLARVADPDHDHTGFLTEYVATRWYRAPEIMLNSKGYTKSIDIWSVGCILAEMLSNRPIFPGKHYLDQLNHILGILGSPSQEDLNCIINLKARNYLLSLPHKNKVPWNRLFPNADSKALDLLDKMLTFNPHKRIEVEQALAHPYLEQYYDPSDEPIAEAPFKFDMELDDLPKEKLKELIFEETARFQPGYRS
Sequence of Mitogen-activated protein kinase 1 (Homo sapiens) (P28482 whole entry, the tested form may be a part): as the sequence (P28482 whole entry, looked up) above

half-life [1]: 1.24 h
inhibition [2]: 91%
inhibition [4]: Active
Compound: NC(=O)c1c(NC(=O)c2ccccc2Cl)sc2c1CCN(C(=S)Nc1ccccc1Cl)C2
Activity (HL-60): Active
Activity [3]: inactive
Activity (MKN-74): inactive
